From ChEMBL document CHEMBL1158993, “Inhibition of tumor-promoter-enhanced 3H-choline incorporation into cellular phospholipids by phloroglucinol derivatives from Mallotus japonicus” (1991)
Converted amounts (≈) assume the structure as drawn. The source made the active and inactive calls. The rule behind the calls is not given here.

Key:
[1] = Antitumor promotor activity against mouse C3H10T1/2 cells assessed as inhibition of TPA-enhanced [3H]choline chloride incorporation in to phospholipids at 50 ug/ml after 1 hr; assay type: functional; details: C3H 10T1/2
[2] = Antitumor promotor activity against mouse C3H10T1/2 cells assessed as inhibition of TPA-enhanced [3H]choline chloride incorporation in to phospholipids at 10 ug/ml after 1 hr; assay type: functional; details: C3H 10T1/2
[3] = Antitumor promotor activity against mouse C3H10T1/2 cells assessed as inhibition of TPA-enhanced [3H]choline chloride incorporation in to phospholipids at 2 ug/ml after 1 hr; assay type: functional; details: C3H 10T1/2
KB = experiment: Cytotoxicity against human KB cells; assay type: functional
B16 = experiment: Cytotoxicity against mouse B16 cells; assay type: functional, cell-based
L5178Y = experiment: Cytotoxicity against mouse L5178Y cells; assay type: functional, cell-based
PC-13 = experiment: Cytotoxicity against human PC13 cells; assay type: functional, cell-based
HEp-2 = experiment: Cytotoxicity against human Hep2 cells; assay type: functional, cell-based
P388 = experiment: Cytotoxicity against mouse P388 cells; assay type: functional, cell-based
[4] = Antitumor promotor activity against mouse C3H10T1/2 cells assessed as inhibition of TPA-enhanced [3H]choline chloride incorporation in to phospholipids after 1 hr; assay type: functional; details: C3H 10T1/2, read-out: ID50 (the source's name)
Method in brief: (§1)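 Mouse C3H10T1/2 fibroblasts were exposed to test agent for 1 h. Then [methyl-3H]choline chloride (9.25 kBq/culture) was added together with TPA (50 nM), and incubation continued for 4 h. Radioactivity in the phospholipid fraction was measured, and inhibition of the TPA-enhanced incorporation was expressed as %. Test concentrations were 50, 10, 2 or 1.5 µg/ml. Values are means of duplicate experiments.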

C3H 10T1/2 = experiment: Antitumor promotor activity against mouse C3H10T1/2 cells assessed as inhibition of TPA-enhanced [3H]choline chloride incorporation in to phospholipids at 1.5 ug/ml after 1 hr; assay type: functional, cell-based; method in brief: as §1

**Q.** With `COc1c(C)c(O)c(C(C)=O)c(O)c1Cc1c(O)c(C(C)=O)c(O)c2c1OC(C)(C)C(O)C2` (stereo unspecified) [ISOMALLOTOCHROMANOL] as the molecule, how does the inhibition at 50 µg/mL [1] read?
**A.** 100%

**Q.** And the inhibition at 10 µg/mL [2]?
**A.** 95.5%

**Q.** And the inhibition at 2 µg/mL [3]?
**A.** 0%

**Q.** With `COc1c(C)c(O)c(C(C)=O)c(O)c1Cc1c(O)c(C(C)=O)c(O)c2c1OC(C)(C)C=C2` [ISOMALLOTOCHROMENE] as the molecule, how does the inhibition at 50 µg/mL [1] read?
**A.** 100%

**Q.** What about the inhibition at 10 µg/mL [2] of the same molecule?
**A.** 100%

**Q.** And the inhibition at 2 µg/mL [3]?
**A.** 97.9%

**Q.** And the Activity (KB)?
**A.** Active

**Q.** With `COc1c(C)c(O)c(C(C)=O)c(O)c1Cc1c(O)c2c(c(C(C)=O)c1O)OC(C)(C)C(O)C2` (stereo unspecified) [MALLOTOCHROMANOL] as the molecule, how does the inhibition at 50 µg/mL [1] read?
**A.** 100%

**Q.** What about the inhibition at 10 µg/mL [2] of the same molecule?
**A.** 29.2%

**Q.** What about the inhibition at 2 µg/mL [3] of the same molecule?
**A.** 2.9%

**Q.** For `COc1c(C)c(O)c(C(C)=O)c(O)c1Cc1c(O)c2c(c(C(C)=O)c1O)OC(C)(C)CC2` [MALLOTOCHROMAN], which inhibition at 50 µg/mL [1] is on record?
**A.** 74.3%

**Q.** And the inhibition at 10 µg/mL [2]?
**A.** 68.7%

**Q.** And the inhibition at 2 µg/mL [3]?
**A.** 9.3%

**Q.** Which inhibition at 50 µg/mL [1] does the source give for `COc1c(C)c(O)c(C(C)=O)c(O)c1Cc1c(O)c2c(c(C(C)=O)c1O)OC(C)(C)C=C2` [MALLOTOCHROMENE] here?
**A.** 100%

**Q.** And the inhibition at 10 µg/mL [2]?
**A.** 66.7%

**Q.** And the Activity (KB)?
**A.** Active

**Q.** With `COc1c(C)c(O)c(C(C)=O)c(O)c1Cc1c(O)c(CC=C(C)C)c(O)c(C(C)=O)c1O` [MALLOTOJAPONIN] as the molecule, how does the Activity (B16) read?
**A.** Active

**Q.** What about the inhibition at 50 µg/mL [1] of the same molecule?
**A.** 100%

**Q.** And the inhibition at 10 µg/mL [2]?
**A.** 100%

**Q.** And the Activity (L5178Y)?
**A.** Active

**Q.** What about the Activity (PC-13) of the same molecule?
**A.** Active

**Q.** What about the Activity (HEp-2) of the same molecule?
**A.** Active

**Q.** And the Activity (P388)?
**A.** Active

**Q.** And the inhibition at 2 µg/mL [3]?
**A.** 85.8%

**Q.** And the EC50 (KB; read-out: ED50 (the source's name))?
**A.** 0.58 µg/mL (≈ 1.3 µM)

**Q.** And the IC50 [4]?
**A.** 1 µg/mL

**Q.** What about the Activity (C3H 10T1/2) of the same molecule?
**A.** Active

**Q.** Which inhibition at 50 µg/mL [1] does the source give for `C=C(C)C(O)Cc1c(O)c(Cc2c(O)c(C(C)=O)c(O)c(C)c2OC)c(O)c(C(=O)CCC)c1O` (stereo unspecified) [MALLOTOLERIN] here?
**A.** 100%

**Q.** And the inhibition at 10 µg/mL [2]?
**A.** 100%

**Q.** And the inhibition at 2 µg/mL [3]?
**A.** 78.8%

**Q.** What about the Activity (KB) of the same molecule?
**A.** Active
